Measured values as given in PubChem BioAssay.
Activity calls are given as the source filed them.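 Rule for the calls, unless noted: active = viability at or below 30% in both replicate assays; inconclusive = viability at or below 30% in just one of the two assays; inactive = the rest.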

What was measured:
[1] = reducers of endogenous Her2 protein level, primary screen, SKBR3 breast tumor cells, AlphaScreen, ATP viability (AID 461;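 active = Her2 level under about 52% in both replicate screens, with viability over 70% of control, limit read from the data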;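 for Her2 level: lower value means less Her2 protein in the cells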;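 for viability: percent of carrier control wells set as 100% viability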); details: 18-24 h, measured here: SKBR3 viability, ATP luminescence, at 10 µM
[2] = molecular target: Receptor tyrosine-protein kinase erbB-2 (Homo sapiens) (UniProt P04626); assay: as above; details: 18-24 h, at 10 µM, stronger effect = lower value
Chain of Receptor tyrosine-protein kinase erbB-2 (Homo sapiens) (P04626 whole entry, looked up): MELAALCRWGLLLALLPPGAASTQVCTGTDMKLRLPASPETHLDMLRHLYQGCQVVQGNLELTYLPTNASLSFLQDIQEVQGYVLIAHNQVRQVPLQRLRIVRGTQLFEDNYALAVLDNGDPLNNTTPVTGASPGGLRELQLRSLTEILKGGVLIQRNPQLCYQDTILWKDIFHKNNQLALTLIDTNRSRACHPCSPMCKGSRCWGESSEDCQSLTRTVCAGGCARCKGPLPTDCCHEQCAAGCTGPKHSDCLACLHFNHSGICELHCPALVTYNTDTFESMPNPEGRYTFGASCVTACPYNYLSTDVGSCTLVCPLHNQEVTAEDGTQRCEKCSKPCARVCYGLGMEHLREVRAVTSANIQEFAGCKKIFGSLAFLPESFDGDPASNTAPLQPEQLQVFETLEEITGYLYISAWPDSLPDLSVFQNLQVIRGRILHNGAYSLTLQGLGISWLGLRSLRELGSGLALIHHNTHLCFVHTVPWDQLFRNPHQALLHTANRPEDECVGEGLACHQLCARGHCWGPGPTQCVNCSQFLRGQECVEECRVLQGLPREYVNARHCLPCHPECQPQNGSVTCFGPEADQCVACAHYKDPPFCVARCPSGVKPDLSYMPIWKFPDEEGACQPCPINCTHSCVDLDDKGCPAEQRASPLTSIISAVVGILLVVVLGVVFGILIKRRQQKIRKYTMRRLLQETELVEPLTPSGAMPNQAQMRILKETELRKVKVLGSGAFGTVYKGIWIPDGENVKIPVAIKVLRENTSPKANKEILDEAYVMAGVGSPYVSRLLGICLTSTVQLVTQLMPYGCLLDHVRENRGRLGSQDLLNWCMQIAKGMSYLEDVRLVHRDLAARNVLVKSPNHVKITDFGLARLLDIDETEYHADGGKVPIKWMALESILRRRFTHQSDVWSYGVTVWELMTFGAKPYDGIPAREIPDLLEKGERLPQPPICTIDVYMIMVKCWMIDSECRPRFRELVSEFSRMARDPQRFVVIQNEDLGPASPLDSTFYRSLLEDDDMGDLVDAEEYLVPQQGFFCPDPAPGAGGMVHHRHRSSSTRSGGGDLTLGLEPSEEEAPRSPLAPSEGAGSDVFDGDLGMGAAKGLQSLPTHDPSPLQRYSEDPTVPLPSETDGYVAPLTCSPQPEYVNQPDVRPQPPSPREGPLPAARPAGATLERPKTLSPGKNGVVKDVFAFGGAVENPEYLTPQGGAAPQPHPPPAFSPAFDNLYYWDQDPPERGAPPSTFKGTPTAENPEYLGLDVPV

[3] = SK-BR-3 cell growth inhibitors, pilot screen, 24 h, human (AID 572;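 active = viability at or below 10% of carrier control in both of two separate runs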;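 note: compound exposure lasted between 18 and 24 h rather than exactly 24 h; 100% = carrier-treated control wells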); details: SK-BR-3 viability, CellTiter-Glo luminescence, at 10 µM, stronger effect = lower value
[4] = HUVEC growth inhibition – cell-based, human, primary screen (AID 575); details: HUVEC proliferation, CellTiter-Glo luminescence, 72 h; at 10 µM; stronger effect = lower value;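 note: 100% = median of untreated cell wells with 0.1% DMSO on each plate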
Procedure, shortened: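 System: primary human umbilical vein endothelial cells; Quantity: 1250 endothelial cells in each well; Buffer or medium: supplemented EBM, 2% fetal bovine serum; Doses: one dose, 10 µM final, 0.1% DMSO; Incubation: 72 h compound incubation; Technique: ATP-based CellTiter-Glo luminescent read; Evaluation: percent of median DMSO-control luminescence; Controls: vehicle and MePR control wells.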

[5] = growth inhibitors of H69AR lung tumor, primary screen, human, duplicate replicates (AID 580;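 active = viability at or under a set limit in both replicates, limit being median viability minus 3 SD, cut at about 48% in these data, passing the limit was not always enough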;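 note: 100% = mean luminescence of untreated wells and 0% = no signal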); details: H69AR lung tumor cells viability, ATP luminescence, 72 h; at 10 µM; stronger effect = lower value
[6] = reversal of MRP1-mediated doxorubicin resistance, pilot screen, H69AR cells, doxorubicin co-treatment (AID 601;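 active = viability loss from added drug above about 55%, and viability with drug at most 40%, in both replicates, limit read from the data, passing the limit was not always enough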); details: CellTiter-Glo, 72 h, at 10 µM; for differential viability (reversal): stronger effect = higher value
[7] = 384-well plate pilot, post-Golgi transport modulator project, inhibition of yeast transport mutant growth (AID 636; in the data active = inhibition above about 31%); details: absorbance 615 nm, about 18 h, stronger effect = higher value
[8] = growth suppression of yeast trafficking mutant, preliminary HTS, modulators of trafficking downstream of Golgi apparatus project, 1536-format plate, OD 615 nm (AID 637; in the data active = inhibition above about 30%); details: yeast transport mutant growth, absorbance 615 nm, 18 h; stronger effect = higher value
[9] = H69AR cells + 2 uM doxorubicin, measured here: viability with 2 uM doxorubicin, stronger effect = lower value
[10] = H69AR cells, compound alone cytotoxicity

Compound	viability [1] [%]	Her2 level [2]	viability [3]	viability [4]	viability [5]	differential viability (reversal) ([6]; H69AR cells + 2 uM doxorubicin)	viability [6, 9] [%]	viability [6, 10] [%]	inhibition [7]	inhibition [8]
CCCCC(=O)NCCNc1nc2c(c(=O)n(C)c(=O)n2C)n1Cc1ccccc1	116	83% (inactive)	116% (inactive)	99.3% (inactive)	94.6% (inactive)	-4.03% (inactive)	98.7	94.6	-5.68% (inactive)	2.06% (inactive)
c1cn2cc(CSC3CCCCC3)nc2s1	84	80% (inactive)	84% (inactive)	86.5% (inactive)	97.2% (inactive)	10.9% (inactive)	86.4	97.2	-7.16% (inactive)	6.35% (inactive)
Nn1c(SCc2csc(-c3ccccc3)n2)nnc1-c1cccs1	83	82.5% (inactive)	83% (inactive)	85.2% (inactive)	97.3% (inactive)	6.11% (inactive)	91.2	97.3	-9.05% (inactive)	5.25% (inactive)
O=C(CSc1ccc(Cl)cc1)OCc1nnc(-c2ccccc2)o1	98	99% (inactive)	98% (inactive)	106% (inactive)	109% (inactive)	29.6% (inactive)	79.5	109	0.53% (inactive)	-0.91% (inactive)
Cc1ccc(N2C(=O)c3ccccc3C2O)nc1 (stereo not given)	122	93% (inactive)	122% (inactive)	59.8% (inactive)	53.6% (inactive)	0.305% (inactive)	53.3	53.6	-0.13% (inactive)	-1.83% (inactive)
COc1ccc(-c2cc(C(F)(F)F)n3nc(C(=O)N4CCOCC4)nc3n2)cc1	88	116% (inactive)	88% (inactive)	101% (inactive)	94.1% (inactive)	4.48% (inactive)	89.6	94.1	-0.64% (inactive)	-4.17% (inactive)
Cc1cc(-c2ccccc2)c2c3c(cn2n1)c(=O)n(C)c(=O)n3C	108	83% (inactive)	108% (inactive)	84.3% (inactive)	75.6% (inactive)	-0.565% (inactive)	76.1	75.6	-2.37% (inactive)	0.33% (inactive)
COc1ccc2nc(C)cc(N3CCOCC3)c2c1	128	101% (inactive)	128% (inactive)	101% (inactive)	93.1% (inactive)	-3.77% (inactive)	96.9	93.1	-3.68% (inactive)	9.67% (inactive)
COc1ccc2nc(CC(C)(C)CC(=O)O)c[n+]([O-])c2c1	109	95.5% (inactive)	109% (inactive)	106% (inactive)	99.2% (inactive)	9.58% (inactive)	89.6	99.2	-2.7% (inactive)	5.08% (inactive)
CN1CCN(C(c2cccc(C(F)(F)F)c2)c2nnnn2C(C)(C)C)CC1 (stereo not given)	94.5	86.5% (inactive)	94.5% (inactive)	102% (inactive)	91.5% (inactive)	1.82% (inactive)	89.7	91.5	-4.8% (inactive)	0.82% (inactive)
C=CCn1c2ccccc2c2nnc(SCC(=O)NC(C(=O)OC)C(C)C)nc21 (stereo not given)	112	96% (inactive)	112% (inactive)	83.5% (inactive)	76.8% (inactive)	2.25% (inactive)	74.5	76.8	-3.12% (inactive)	-4.26% (inactive)
Cc1cc(NC(=O)c2cc3ccccc3o2)cc(C)c1OCC(=O)N1CCOCC1	92.5	102% (inactive)	92.5% (inactive)	90.6% (inactive)	90.3% (inactive)	0.745% (inactive)	89.5	90.3	-6.89% (inactive)	-1.8% (inactive)
COc1ccc(NC(=O)CSC2=C(C#N)C(c3ccco3)C3=C(CCCC3=O)N2)c(OC)c1 (stereo not given)	108	93% (inactive)	108% (inactive)	86.6% (inactive)	73% (inactive)	4.23% (inactive)	68.8	73	-2.11% (inactive)	0.65% (inactive)
CCOC(=O)c1sc(N)c(C(=O)OCC)c1COC(=O)C1CC(=O)N(Cc2ccco2)C1 (stereo not given)	91.5	113% (inactive)	91.5% (inactive)	80.7% (inactive)	72.4% (inactive)	22.6% (inactive)	49.8	72.4	-7.6% (inactive)	-8.71% (inactive)
CN(Cc1cccs1)CC(O)COCc1ccco1 (stereo not given)	107	91.5% (inactive)	107% (inactive)	109% (inactive)	90.5% (inactive)	-3.35% (inactive)	93.9	90.5	-3.92% (inactive)	2.22% (inactive)
Cn1nnnc1SCC(=O)NC1CCCCC1	77.5	77% (inactive)	77.5% (inactive)	108% (inactive)	96.1% (inactive)	-1.11% (inactive)	97.2	96.1	-5.95% (inactive)	-2.62% (inactive)
